Experiments:
[1] = Drug level treated with demethoxy curcumin assessed as horseradish peroxidase-mediated oxidation at 50 uM after 1 hr in presence of H2O2 by LC-MS analysis; assay type: ADME; settings: armoracia rusticana
Method in brief: (§1)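 HRP/H2O2 oxidation in 1 mL of 20 mM NH4OAc, pH 8, with 50 μM curcuminoid and 2.5 × 10−6 U horseradish peroxidase. H2O2 (40 μM) started the reaction, which ran 1 h at 37 °C. An aliquot was injected directly for negative-ion LC-MS.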

[2] = Drug metabolism assessed as horseradish peroxidase-mediated oxidation by measuring deuterated-demethoxy-7-Norcyclopentadione formation at 50 uM after 1 hr in presence of H2O2 by LC-MS analysis; assay type: ADME; settings: armoracia rusticana; method in brief: as §1
[3] = Drug metabolism assessed as horseradish peroxidase-mediated oxidation by measuring demethoxy-7-Norcyclopentadione formation at 50 uM after 1 hr in presence of H2O2 by LC-MS analysis; assay type: ADME; settings: armoracia rusticana; method in brief: as §1
[4] = Drug level in pH 7.4 buffer containing 50% H218O treated with curcumin at 50 uM by LC-MS analysis; assay type: physicochemical; settings: pH 7.4, 50 µM
Method in brief: (§2)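 Oxygen-18 labelling in 200 μL of 20 mM NH4HCO3, pH 7.4, made with a 1:1 mix of H2O and H218O (97%). Curcumin was added at 50 μM and incubated 1 h at 37 °C. Aliquots went to negative-ion LC-MS without extraction.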

[5] = Drug level treated with curcumin at 50 uM by LC-MS analysis; assay type: physicochemical
[6] = Drug level in mouse RAW264.7 cells treated with curcumin at 10 uM after 30 mins by LC-MS analysis; assay type: ADME, cell-based; settings: raw264.7, 0.5 h
Method in brief: (§3)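 RAW264.7 cells grown in DMEM with 10% FBS, seeded at 400 000 cells/well and attached overnight. They got PMA (stimulated lines) or EtOH vehicle for 5 min, then the test compound at 10 μM for 30 min. Supernatants were extracted on HLB cartridges, eluted with MeOH, dried under N2 and redissolved in MeCN/H2O 1:1. Analysis was negative-ion ESI LC-MS/MS in SRM mode.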

[7] = Drug level in PMA-stimulated mouse RAW264.7 cells treated with curcumin at 10 uM after 30 mins by LC-MS analysis; assay type: ADME, cell-based; settings: raw264.7, 0.5 h; method in brief: as §3
[8] = Drug metabolism in pH 7.4 buffer treated with curcumin at 50 uM by LC-MS analysis
[9] = Drug level in PMA-stimulated mouse RAW264.7 cells treated with 4'-O-methylcurcumin at 10 uM after 30 mins by LC-MS analysis; assay type: ADME, cell-based; settings: raw264.7, 0.5 h; method in brief: as §3
[10] = Drug level in mouse RAW264.7 cells treated with 4'-O-methylcurcumin at 10 uM after 30 mins by LC-MS analysis; assay type: ADME, cell-based; settings: raw264.7, 0.5 h; method in brief: as §3
[11] = Drug metabolism assessed as horseradish peroxidase-mediated oxidation by measuring bisdemethoxy-7-Norcyclopentadione formation at 50 uM after 1 hr in presence of H2O2 by LC-MS analysis; assay type: ADME; settings: armoracia rusticana; method in brief: as §1
[12] = Drug metabolism in pH 7.4 buffer assessed as auto-oxidation by measuring 7-Norcyclopentadione formation at 50 uM by LC-MS analysis
[13] = Drug metabolism in PMA-stimulated mouse RAW264.7 cells assessed as auto-oxidation by measuring 7-Norcyclopentadione formation at 10 uM after 30 mins by LC-MS analysis; assay type: ADME, cell-based; settings: raw264.7, 0.5 h; method in brief: as §3
[14] = Drug metabolism assessed as auto-oxidation by measuring 7-Norcyclopentadione formation at 50 uM by LC-MS analysis
[15] = Drug metabolism in pH 7.4 buffer containing 50% H218O assessed as auto-oxidation by measuring 7-Norcyclopentadione formation at 50 uM by LC-MS analysis; method in brief: as §2
[16] = Drug level treated with deuterated-demethoxy curcumin assessed as horseradish peroxidase-mediated oxidation at 50 uM after 1 hr in presence of H2O2 by LC-MS analysis; assay type: ADME; settings: armoracia rusticana; method in brief: as §1
[17] = Drug metabolism in PMA-stimulated mouse RAW264.7 cells assessed as auto-oxidation by measuring 4''-O-methyl-7-norcyclopentadione formation at 10 uM after 30 mins by LC-MS analysis; assay type: ADME, cell-based; settings: raw264.7, 0.5 h; method in brief: as §3

SMILES: COc1cc(C2C(O)=CC(=O)C2C(O)c2ccc(O)cc2)ccc1O (configuration not stated)
- Drug metabolism [1]: Metabolite_Detected

SMILES: [2H]c1c([2H])c(/C=C/C(=O)CC(=O)/C=C/c2ccc(O)c(OC)c2)c([2H])c([2H])c1O
- Drug metabolism [2]: Metabolite_Detected

SMILES: COc1cc(/C=C/C(=O)CC(=O)/C=C/c2ccc(O)cc2)ccc1O
- Drug metabolism [3]: Metabolite_Detected

SMILES: COc1cc(C(O)C2C(=O)C=C(O)C2c2ccc(O)c(OC)c2)ccc1O (configuration not stated)
- Drug metabolism [4]: Metabolite_Detected
- Drug metabolism [5]: Metabolite_Detected
- Drug metabolism [6]: Metabolite_Detected
- Drug metabolism [7]: Metabolite_Detected
- Drug metabolism [8]: Metabolite detected

SMILES: COc1cc(C2C(O)=CC(=O)C2C(O)c2ccc(OC)c(OC)c2)ccc1O (configuration not stated)
- Drug metabolism [9]: Metabolite_Detected
- Drug metabolism [10]: Metabolite_Detected

SMILES: O=C(/C=C/c1ccc(O)cc1)CC(=O)/C=C/c1ccc(O)cc1 [BISDEMETHOXYCURCUMIN]
- Drug metabolism [11]: Metabolite_Notdetected

SMILES: COc1cc(/C=C/C(=O)CC(=O)/C=C/c2ccc(O)c(OC)c2)ccc1O [CURCUMIN]
- Drug metabolism [12]: Metabolite detected
- Drug metabolism [13]: Metabolite_Detected
- Drug metabolism [14]: Metabolite detected
- Drug metabolism [15]: Metabolite detected

SMILES: [2H]c1c([2H])c(C(O)C2C(=O)C=C(O)C2c2ccc(O)c(OC)c2)c([2H])c([2H])c1O (configuration not stated)
- Drug metabolism [16]: Metabolite_Detected

SMILES: COc1cc(/C=C/C(=O)/C=C(O)/C=C/c2ccc(OC)c(OC)c2)ccc1O
- Drug metabolism [17]: Metabolite_Detected

Source: ChEMBL document CHEMBL4382272, “A Curcumin Degradation Product, 7-Norcyclopentadione, Formed by Aryl Migration and Loss of a Carbon from the Heptadienedione Chain” (J Nat Prod, 2018)
